SIAE inh – blocks human sialic acid acetylesterase | AID 1053197 | inhibition, % at 9.66 µM | actives 0.69% (n = 370,000) | Q9HAT2 | SIAE FP-Rh probe binding, fluorescence polarization;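 active = inhibition above a cutoff: mean of compounds within the control limits plus 3 SD of those, cut at about 17% in these data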
TCR CD3 inh – inhibitors of human TCR-CD3 interaction. TAMRA-labeled TCR probe fluorescence, biochemical. inhibition, % at 9.4 µM. actives 0.37% (n = 360,000). AID 651800; in the data active = inhibition above about 19%;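 also: recombinant mutant TCR 2C K166C tagged with TAMRA read by polarization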
HTRA1 inhibitor – inhibitors of human serine peptidase HTRA1; actives 0.5% (n = 340,000); recombinant HTRA1, FP-rhodamine activity-based probe, fluorescence polarization; inhibition, % at 5.96 µM; in the data active = inhibition above about 36%
PRMT1 inh – blocks human protein arginine methyltransferase 1; Q99873; recombinant PRMT1, activity-based probe fluorescence polarization; inhibition, % at 2.79 µM; actives 1.3% (n = 370,000);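 active = inhibition above about 21% made by adding two undisclosed values, limit read from the data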
Target sequence (Q99873 whole entry, looked up): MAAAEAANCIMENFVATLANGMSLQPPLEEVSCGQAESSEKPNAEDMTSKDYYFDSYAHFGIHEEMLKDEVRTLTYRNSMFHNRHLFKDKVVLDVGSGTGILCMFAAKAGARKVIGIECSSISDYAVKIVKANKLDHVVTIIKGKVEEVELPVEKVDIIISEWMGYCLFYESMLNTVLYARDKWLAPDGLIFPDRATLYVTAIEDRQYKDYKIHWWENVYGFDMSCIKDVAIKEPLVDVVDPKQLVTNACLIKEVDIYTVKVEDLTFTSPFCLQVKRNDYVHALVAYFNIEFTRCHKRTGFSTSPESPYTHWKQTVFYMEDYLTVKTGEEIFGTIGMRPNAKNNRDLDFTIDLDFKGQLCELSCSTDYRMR
mABHD4 FP – inhibits mouse alpha/beta hydrolase domain 4; actives 0.54% (n = 370,000); purified mABHD4, FP-Rh probe fluorescence polarization; inhibition, % at 8.92 µM; Q8VD66;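 active = inhibition exceeding the mean over every tested compound plus 3 SD, cut at about 30% in these data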
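Assay system: mouse ABHD4 enzyme, wild type / Also added: fluorescent activity-based probe FP-Rh / Doses: single nominal dose of 8.92 µM, 0.89% DMSO final / Timing: 45 min compound pre-incubation plus 60 min probe step, 25 °C / Signal: FP readout, ex 525 nm / em 598 nm / Control set: S159A mutant/DMSO as 100%, compound-well median as 0%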
PRMT1 confirm – confirmation of human PRMT1 inhibitors | inhibition, % at 2.79 µM | AID 687036 | recombinant His-PRMT1, activity-based probe fluorescence polarization | actives 42% (n = 3,300) | shares compounds with PRMT1 inh;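 active = mean inhibition across replicates above the hit cutoff derived for the earlier primary screen, cut at about 22% in these data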
Of the large screens only hits and unclear results are named; the others gave an inactive call (follow-up assays come after a bar, where shown). Only some compounds are listed: those with a hit (about 2.5% of all), similar ones and a draw of the others.

O=C(CSc1nccn(-c2ccc(F)c(Cl)c2)c1=O)NC1CCCC1	PRMT1 inh 32 | PRMT1 confirm 39
N#CCCCN1C(=O)C(O)(CC(=O)c2ccc3c(c2)OCCO3)c2ccccc21 (stereo unspecified)	none
O=C(CN1CCN(c2ccc(F)cc2)CC1)Nc1ccc2c(c1)OCCO2	none
Cc1ccc(NC(=O)CC2SC3=NCCN3C2=O)cc1 (stereo unspecified)	PRMT1 inh 94 | PRMT1 confirm inactive
C[C@H]1C=C(C(=O)NCc2nc3ccccc3[nH]2)O[C@@H](OCCCCO)C1	PRMT1 inh 41.4 | PRMT1 confirm inactive
O=C(O)c1ccccc1-c1c2cc(I)c(=O)c(I)c-2oc2c(I)c(O)c(I)cc12	PRMT1 inh 83.0 | PRMT1 confirm 74.8
CC(C)=C1C2C=CC1C1C(=O)N(c3ccc4c(c3)OCO4)C(=O)C21 (stereo unspecified)	PRMT1 inh 73 | PRMT1 confirm inactive
COc1cc2oc3ccccc3c(=O)c2cc1OC	none (no result: SIAE inh, TCR CD3 inh, PRMT1 inh, mABHD4 FP)
CCOC(=O)c1ccc(N2C(=O)CC(Sc3nnc(C)s3)C2=O)cc1 (stereo unspecified)	PRMT1 inh 71.7 | PRMT1 confirm 75.9
Cn1c(SCc2ccc(F)cc2)nnc1-c1cnccn1	none
CC(C)(C)n1c(O)c2n(c1=O)Cc1ccccc1N=C2c1ccccc1	none (no result: HTRA1 inhibitor)
O=C(Nc1ccc(C(=O)O)cc1)/C(=C\c1ccco1)NC(=O)c1ccc(Br)cc1	PRMT1 inh 34 | PRMT1 confirm inactive
O=C1c2ccc([N+](=O)[O-])cc2S(=O)(=O)N1Cc1ccccc1	none
CCOC(=O)C1=C(C)N=c2s/c(=C/c3cccc(OCC(=O)O)c3)c(=O)n2C1c1ccc(F)cc1 (stereo unspecified)	PRMT1 inh 41 (no result: HTRA1 inhibitor) | PRMT1 confirm inactive
O=c1c([N+](=O)[O-])c(Cl)c2ccccc2n1Cc1ccccc1	PRMT1 inh 42.6 (no result: TCR CD3 inh, HTRA1 inhibitor) | PRMT1 confirm 36.0
CC(=O)Nc1cc([N+](=O)[O-])ccc1N1CCOCC1	none
COc1ccc(OC)c(NC(=O)CSc2sc3c(O)cc(=O)[nH]c3c2C#N)c1	PRMT1 inh 26 | PRMT1 confirm inactive
COC(=O)C1=C(C)NC(C)=C(C(=O)OCC(C)C)C1c1ccccc1[N+](=O)[O-] (stereo unspecified)	PRMT1 inh 25.2 | PRMT1 confirm inactive
CCn1cnc2cc(NCc3ccc(N(C)C)cc3)ccc21	none
Oc1c(C=NCc2ccccc2)sc2ccccc12	PRMT1 inh 43 | PRMT1 confirm 34
C=CCn1c(SCC(C)=O)nc2scc(-c3ccc(C)o3)c2c1=O	PRMT1 inh 25 | PRMT1 confirm inactive
CC(=O)/C(=N/Nc1ccc(C)cc1)Sc1nnc(CCc2ccccc2)n1-c1ccccc1	none
COC(=O)C1CN(Cc2cn(Cc3ccc(C)cc3)nn2)CCS(=O)(=O)N1Cc1ccc(OC)cc1 (stereo unspecified)	none (no result: TCR CD3 inh, HTRA1 inhibitor)
COc1ccc(N2C(=O)CC(Sc3nnnn3-c3ccc(F)cc3)C2=O)cc1 (stereo unspecified)	PRMT1 inh 51 | PRMT1 confirm 64
C/C(=N\N1C(=O)CSC1=S)c1ccc(Br)cc1	PRMT1 inh 31.4 | PRMT1 confirm 31.6
Cc1nnc(SCC2=C(C(=O)O)N3C(=O)C(NC(=O)c4cc(F)c(F)cc4Cl)C3SC2)s1 (stereo unspecified)	PRMT1 inh 34 | PRMT1 confirm inactive
O=C(NC(Cc1ccccc1)C(=O)O)/C(=C\c1ccco1)NC(=O)c1ccc(Br)cc1 (stereo unspecified)	PRMT1 inh 35 | PRMT1 confirm inactive
COc1ccc(NC(=O)N[C@H]2CC[C@@H](CC(=O)NC3CCC3)O[C@@H]2CO)cc1	none (no result: HTRA1 inhibitor)
Cc1ccc(NC(=O)CN2C(=O)N/C(=C/c3ccc(C)s3)C2=O)cc1	none
CCC(c1nnc(SCC(=O)Nc2cc(C)on2)o1)N(C)C (stereo unspecified)	none
CCC(CC)C(=O)Nc1cc(C)cc(C)c1	none
CCCCNC(=O)c1cn(-c2ccc(OCC)cc2)c(=O)c2cc(OC)c(OC)cc12	none
CCOC(=O)c1ccc(N2CCN(C(=O)c3ccccc3)CC2)c(NC(=O)c2ccco2)c1	none
c1ccc(-c2ccnc3nc(N4CCN(c5ccccc5)CC4)nn23)cc1	none
COc1cc(CNc2ccc3[nH]c(=O)[nH]c3c2)ccc1OCc1ccc(C)cc1	PRMT1 inh 35 | PRMT1 confirm inactive
CC1(C)Cc2c(C#N)c(N)sc(=S)c2CO1	PRMT1 inh 46 | PRMT1 confirm inactive
S=c1[nH]c2ccc(Cl)cc2s1	none
CCN(CC)c1ccc(NC(=O)Nc2ccc(C(C)=O)cc2)cc1	none
Cc1cccc(NC(=O)C2C3C=CC(O3)C2C(=O)O)c1C (stereo unspecified)	PRMT1 inh 32.5 | PRMT1 confirm inactive
O=C(COc1ccccc1)N=C1SC2CS(=O)(=O)CC2N1CCc1ccccc1 (stereo unspecified)	none
Nc1ncnc(Sc2ncccn2)c1[N+](=O)[O-]	PRMT1 inh 53 | PRMT1 confirm inactive
S=C1NC(c2ccccc2)N2C(=S)NC(c3ccccc3)N12 (stereo unspecified)	none
NNc1cc([N+](=O)[O-])cc2c1C(=O)N(Cc1ccccc1)S2=O (stereo unspecified)	PRMT1 inh 26 | PRMT1 confirm inactive
CCc1cc2c(nc1CC)CCCN2S(=O)(=O)c1ccc(C#N)cc1	PRMT1 inh 59 (no result: HTRA1 inhibitor) | PRMT1 confirm 52
Cc1ccc(NC(=O)CN2C(=O)N/C(=C/c3ccc(C)o3)C2=O)cc1	PRMT1 inh 76 | PRMT1 confirm inactive
Oc1ccccc1/C=N/n1c(-c2ccccc2)n[nH]c1=S	none
O=C(O)/C(=C\c1ccco1)NC(=O)c1cccc2ccccc12	PRMT1 inh 33.2 | PRMT1 confirm inactive
Cc1cccc(NC(=O)CN2C(=O)N/C(=C/c3ccc(C)o3)C2=O)c1	PRMT1 inh 65 | PRMT1 confirm 50
CCCCOc1cccc(C(=O)NNC(=S)NC2CCCCC2)c1	none
Cc1cc(/C=C(\C#N)C(=O)Nc2ccccc2)c(C)n1-c1cccnc1	none
CCCOc1ccc(N2C(=O)CC(N3CCC(c4nncn4CC)CC3)C2=O)cc1 (stereo unspecified)	PRMT1 inh 38.8 | PRMT1 confirm inactive
COc1ccc(CN2C(=O)c3cccnc3C2=O)cc1S(=O)(=O)NCc1ccc(C)o1	PRMT1 inh 41 | PRMT1 confirm inactive
O=C(CN1C(=O)NC2(CCCC2)C1=O)OCCOc1ccc(Cl)cc1Cl	none
O=C(CC(=O)NCc1ccccc1)NCc1ccccc1	none
C=CCNc1nnc(SC2CC(=O)N(c3ccc(OCCC)cc3)C2=O)s1 (stereo unspecified)	PRMT1 inh 67.2 | PRMT1 confirm 66.2
C=CCn1c(SCC(N)=O)nnc1-c1ccc(C)cc1	none (no result: TCR CD3 inh, HTRA1 inhibitor)

Assay outcomes: PubChem BioAssay, The Scripps Research Institute Molecular Screening Center
